≈ marks a conversion by molar mass, not a printed value.
What was measured:
Type in all cases: functional
Staphylococcus aureus [1] = test: Antimicrobial activity against Staphylococcus aureus 15187 by agar dilution method
Outline: (§1)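 NCCLS agar dilution MIC in Mueller Hinton agar. Compounds were made up as 1 mg/mL DMSO stocks and serially diluted 2-fold into molten agar, final range 16 to 0.015. Direct colony suspensions in saline were set to 0.5 McFarland, diluted 10-fold, and spotted with a replicator. Plates were incubated in ambient air at 35 °C for 18–24 h.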

Moraxella catarrhalis = test: Antimicrobial activity against Moraxella catarrhalis M2 by agar dilution method
Outline: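 MIC was read by NCCLS agar dilution using doubling dilutions in Mueller Hinton agar, 16–0.015 µg/mL final, from 1 mg/mL DMSO stocks. Colonies were suspended in saline to 0.5 McFarland, diluted 10-fold and transferred with a replicator. Plates were incubated at 35 °C for 18–24 h.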

Enterococcus faecium = test: Antimicrobial activity against vancomycin-resistant Enterococcus faecium 6A by agar dilution method; outline: as §1
Enterococcus faecalis = test: Antimicrobial activity against Enterococcus faecalis ATCC 29212 by agar dilution method
Outline: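 Compounds were stocked at 1 mg/mL in DMSO. Direct colony suspensions in saline were set to 0.5 McFarland, diluted 10-fold and applied with a replicator. Plates were incubated in ambient air at 35 °C for 18–24 h.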

Streptococcus pyogenes = test: Antimicrobial activity against Streptococcus pyogenes ATCC 19615 by agar dilution method
Haemophilus influenzae = test: Antimicrobial activity against Haemophilus influenzae ATCC 49247 by agar dilution method
Outline: (§2)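 NCCLS agar dilution with serial 2-fold drug dilutions in Mueller Hinton agar, 16–0.015 µg/mL final. Drug stocks were 1 mg/mL in DMSO. The inoculum was a 0.5 McFarland saline colony suspension diluted 10-fold and replicator-spotted. As fastidious organisms, plates were incubated in 5% CO₂ at 35 °C for 18–24 h.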

Staphylococcus aureus [2] = test: Antimicrobial activity against methicillin-resistant Staphylococcus aureus 562 by agar dilution method; outline: as §1
Staphylococcus aureus [3] = test: Antimicrobial activity against methicillin-resistant Staphylococcus aureus 33 by agar dilution method; outline: as §1
Staphylococcus aureus [4] = test: Antimicrobial activity against Staphylococcus aureus ATCC 25923 by agar dilution method; outline: as §1
Streptococcus pneumoniae = test: Antimicrobial activity against Streptococcus pneumoniae ATCC 6303 by agar dilution method; outline: as §2

Compound	MIC (Staphylococcus aureus [1])	MIC (Moraxella catarrhalis)	MIC (Enterococcus faecium)	MIC (Enterococcus faecalis)	MIC (Streptococcus pyogenes)	MIC (Haemophilus influenzae)	MIC (Staphylococcus aureus [2])	MIC (Staphylococcus aureus [3])	MIC (Staphylococcus aureus [4])	MIC (Streptococcus pneumoniae)
CC(=O)NC[C@H]1CN(c2ccc(N3CCN(c4ccc([N+](=O)[O-])s4)CC3)c(F)c2)C(=O)O1	0.25 µg/mL (≈ 0.539 µM)	0.25 µg/mL (≈ 0.539 µM)	0.25 µg/mL (≈ 0.539 µM)	0.25 µg/mL (≈ 0.539 µM)	0.125 µg/mL (≈ 0.27 µM)	8 µg/mL (≈ 17.3 µM)	0.25 µg/mL (≈ 0.539 µM)	0.25 µg/mL (≈ 0.539 µM)	0.25 µg/mL (≈ 0.539 µM)	0.125 µg/mL (≈ 0.27 µM)
O=C1O[C@@H](CO)CN1c1ccc(N2CCN(c3ccc([N+](=O)[O-])s3)CC2)c(F)c1	0.5 µg/mL (≈ 1.18 µM)	2 µg/mL (≈ 4.73 µM)	0.5 µg/mL (≈ 1.18 µM)	0.5 µg/mL (≈ 1.18 µM)	0.5 µg/mL (≈ 1.18 µM)	8 µg/mL (≈ 18.9 µM)	0.5 µg/mL (≈ 1.18 µM)	0.5 µg/mL (≈ 1.18 µM)	0.5 µg/mL (≈ 1.18 µM)	1 µg/mL (≈ 2.37 µM)
Cc1ccccc1S(=O)(=O)NC(=O)OC[C@H]1CN(c2ccc(N3CCN(c4ccc([N+](=O)[O-])s4)CC3)c(F)c2)C(=O)O1	16 µg/mL (≈ 25.8 µM)	> 8 µg/mL	1 µg/mL (≈ 1.61 µM)	8 µg/mL (≈ 12.9 µM)	0.5 µg/mL (≈ 0.807 µM)	> 16 µg/mL	16 µg/mL (≈ 25.8 µM)	16 µg/mL (≈ 25.8 µM)	16 µg/mL (≈ 25.8 µM)	1 µg/mL (≈ 1.61 µM)
CC(=O)OC[C@H]1CN(c2ccc(N3CCN(c4ccc([N+](=O)[O-])s4)CC3)c(F)c2)C(=O)O1	0.5 µg/mL (≈ 1.08 µM)	> 16 µg/mL	1 µg/mL (≈ 2.15 µM)	0.5 µg/mL (≈ 1.08 µM)	0.25 µg/mL (≈ 0.538 µM)	> 16 µg/mL	0.5 µg/mL (≈ 1.08 µM)	0.5 µg/mL (≈ 1.08 µM)	0.5 µg/mL (≈ 1.08 µM)	1 µg/mL (≈ 2.15 µM)
CC(=O)NC[C@H]1CN(c2ccc(N3CCOCC3)c(F)c2)C(=O)O1 [LINEZOLID]	–	> 4 µg/mL	2 µg/mL (≈ 5.93 µM)	–	2 µg/mL (≈ 5.93 µM)	4 µg/mL (≈ 11.9 µM)	–	–	–	–
CN[C@H](CC(C)C)C(=O)N[C@H]1C(=O)N[C@@H](CC(N)=O)C(=O)N[C@H]2C(=O)N[C@H]3C(=O)N[C@H](C(=O)N[C@H](C(=O)O)c4cc(O)cc(O)c4-c4cc3ccc4O)[C@H](O)c3ccc(c(Cl)c3)Oc3cc2cc(c3O[C@@H]2O[C@H](CO)[C@@H](O)[C@H](O)[C@H]2O[C@H]2C[C@](C)(N)[C@H](O)[C@H](C)O2)Oc2ccc(cc2Cl)[C@H]1O [VANCOMYCIN]	–	> 16 µg/mL	> 16 µg/mL	–	–	> 64 µg/mL	–	–	–	0.5 µg/mL (≈ 0.345 µM)
